Source: PubChem BioAssay
Most compounds without a hit are left out; they make up all but 6.1% or so of the library.
DAT uptake mod: modulates human dopamine transporter uptake under cocaine | B-score at 10 µM | 1.3% of 110,000 active | LLC-PK1 hDAT cells, [14C]-dopamine uptake with cocaine IC80; actives deviate in either direction | Q01959;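 active = Z score or B-score, a plate-position-corrected score, falls beyond the plate's 99.7% confidence bounds, in either direction; inactive = both scores lie inside the 99.7% bounds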;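 note: scored against the spread of the other compound wells on the same plate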
Target sequence (Q01959 whole entry, looked up): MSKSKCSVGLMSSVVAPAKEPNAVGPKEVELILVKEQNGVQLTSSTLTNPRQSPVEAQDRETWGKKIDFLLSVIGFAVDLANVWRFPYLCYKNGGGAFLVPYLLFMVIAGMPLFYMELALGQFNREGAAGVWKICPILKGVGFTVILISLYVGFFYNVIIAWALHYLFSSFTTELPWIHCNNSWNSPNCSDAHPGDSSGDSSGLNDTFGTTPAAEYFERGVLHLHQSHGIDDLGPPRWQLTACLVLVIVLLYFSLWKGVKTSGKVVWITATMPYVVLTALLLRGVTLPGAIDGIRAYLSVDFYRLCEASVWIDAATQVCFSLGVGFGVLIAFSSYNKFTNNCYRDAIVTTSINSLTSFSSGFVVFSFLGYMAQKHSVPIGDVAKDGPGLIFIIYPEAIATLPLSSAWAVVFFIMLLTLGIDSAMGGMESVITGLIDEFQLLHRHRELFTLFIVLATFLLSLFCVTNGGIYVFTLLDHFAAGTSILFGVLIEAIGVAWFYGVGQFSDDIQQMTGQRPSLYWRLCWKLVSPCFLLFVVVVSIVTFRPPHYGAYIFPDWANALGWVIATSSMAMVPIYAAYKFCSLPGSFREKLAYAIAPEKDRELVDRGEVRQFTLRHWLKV
BB579 growth dn: reduces growth of yeast BB579 in restrictive medium. 0.51% of 140,000 active. S. cerevisiae BB579 growth, OD615, 48 h. inhibition, % at 10 µM. AID 804;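 active = inhibition above a set limit, 3 SD over the mean compound inhibition, cut at about 44% in these data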
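System: Saccharomyces cerevisiae DeaD strain BB579, replicative lifespan model yeast | Buffer or medium: Restrictive glucose-based CSMM-D medium | Times: 4 h preincubation and 48 h exposure at 30 °C | Detection: OD615 turbidity measurement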
RAM network inh: inhibitors of the yeast RAM network; 1.8% of 190,000 active; AID 868; S. cerevisiae dse1pr::URA3 reporter, 5-FOA growth OD615, 2 d; analog-sensitive cbk1-as2 kinase mutant strain; inhibition, % at 50 µM;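 active = inhibition above a set limit, 3 SD over mean compound inhibition, cut at about 8.4% in these data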;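 note: 0% = DMSO-only wells with no growth and 100% = 10 µM 1-NA-PP1 full growth; inhibition rescues growth on 5-FOA so higher OD means more RAM inhibition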
WT yeast gro inh: growth inhibition of WT yeast, mitochondrial fusion screen; mitochondrial fusion phenotypic screen, WT strain; inhibition, % at 10 µM; 2.1% of 190,000 active; in the data active = inhibition above about 58%; tested in S. cerevisiae
Measles CPE: protection of cells from measles virus | Measles virus-infected cells, CPE protection, absorbance | 1.5% of 140,000 active | protection (pct of control), % at 4 µM; in the data active = protection mostly above about 24%, no sharp cut-off; inactive = mostly below about 26%
Yeast life ext: yeast lifespan extension. S. cerevisiae growth with nicotinamide, OD615; deaD strain in restrictive glucose medium. inhibition of the nicotinamide effect, % at 10 µM. 0.68% of 130,000 active. AID 775;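 active = inhibition above a set limit, placed 3 SD over the median of all compounds, cut at about 26% in these data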;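 note: 0% = nicotinamide-treated wells and 100% = cells grown without nicotinamide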
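Test system – modified budding yeast, DeaD strain · Compound – single dose 10 µM compound, 0.25% DMSO · Times – culture preincubation 4 h, compound exposure 48 h, both 30 °C · Detection – optical density (absorbance) at 615 nm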
* marks the source's active call; other numbers are inactive results.

Results for O=C(Nc1ccccc1Cl)c1cc[n+](Cc2ccc([N+](=O)[O-])cc2)cc1 ?
RAM network inh: 1.3; WT yeast gro inh: -16.8

What do the screens show for `O=C(CN1C(=O)CSc2ccccc21)Nc1ccc2c(c1)OCCO2`?
DAT uptake mod: -0.668; BB579 growth dn: -38.9; RAM network inh: 0.6; WT yeast gro inh: -1.8; Measles CPE: 13.8; Yeast life ext: -12.8

How did COc1cc(-c2csc(N3CCOCC3)n2)cc(OC)c1OC do in these assays?
DAT uptake mod: 1.47; BB579 growth dn: -79.1; RAM network inh: 1.8; WT yeast gro inh: 3.0; Measles CPE: 56.0*; Yeast life ext: -10.6

How did O=C1CC(NC23CC4CC(CC(C4)C2)C3)C(=O)N1c1ccc2c(c1)OCO2 (stereo unspecified) do in these assays?
DAT uptake mod: -0.233; BB579 growth dn: -51.5; RAM network inh: 2.8; WT yeast gro inh: 5.8; Measles CPE: 31.5*; Yeast life ext: -1.3

How did c1ccc(OCc2nc3c4c(ncn3n2)-c2ccccc2CC42CCCC2)cc1 do in these assays?
BB579 growth dn: -21.2; RAM network inh: 8.4*; WT yeast gro inh: 13.0; Measles CPE: 5.6; Yeast life ext: 2.6

Results for O=C(OCC(=O)N1CCN(C(=O)c2ccco2)CC1)c1cc(-c2ccc(Cl)c(Cl)c2Cl)nc2ccccc12 ?
BB579 growth dn: -52.1; RAM network inh: 9.5*; WT yeast gro inh: 8.7; Measles CPE: 16.8; Yeast life ext: -6.2

Results for Cc1ccc(C)c(NC(=O)CSc2nc3c(c(=O)n2C)SC(C)C3)c1 (stereo unspecified) ?
DAT uptake mod: -0.756; BB579 growth dn: 1.3; RAM network inh: 1.4; WT yeast gro inh: 12.8; Measles CPE: 20.1; Yeast life ext: -8.8

How did CCOCCCn1cnc2c(c1=O)c1nc3ccccc3nc1n2-c1ccccc1 do in these assays?
DAT uptake mod: 0.541; BB579 growth dn: -3.8; RAM network inh: 3.5; WT yeast gro inh: -3.4; Measles CPE: 42.6*; Yeast life ext: -7.6

Results for C/C(=N\Nc1cc(-c2ccccc2)nc(-c2ccc(Br)cc2)n1)c1cccc(N)c1 ?
DAT uptake mod: 0.0242

Results for Cc1ccc(N2C(=O)CC(N3CCc4ccccc43)C2=O)cc1Cl (stereo unspecified) ?
RAM network inh: 5.0; WT yeast gro inh: -0.4

Results for COc1cccc(-c2cc3nc4c(c(N5CCC6(CC5)OCCO6)n3n2)CCC4)c1 ?
RAM network inh: 0.3; WT yeast gro inh: 65.0*

How did COc1ccc(CC(=O)OCC(=O)Nc2cccnc2Cl)cc1OC do in these assays?
RAM network inh: 0.4; WT yeast gro inh: -0.1

What do the screens show for `O=C1c2ccccc2-c2cccc(C(=O)N3CCCCCC3)c21`?
BB579 growth dn: -59.1; RAM network inh: 0.5; WT yeast gro inh: 10.9; Measles CPE: 28.6*; Yeast life ext: 20.1

How did COc1ccc(S(=O)(=O)N2CCN(C(=O)c3ccco3)CC2)cc1OC do in these assays?
DAT uptake mod: -0.234; BB579 growth dn: 20.4; RAM network inh: 0.3; WT yeast gro inh: -5.9; Measles CPE: 57.0*; Yeast life ext: -11.7

How did COCCNC(=O)C(c1ccc(C)o1)N(Cc1ccc(OC)cc1)C(=O)Cn1nnc2ccccc21 (stereo unspecified) do in these assays?
DAT uptake mod: 1.69; BB579 growth dn: -48.4; RAM network inh: 10.5*; WT yeast gro inh: -6.4; Measles CPE: 9.2; Yeast life ext: -0.4

How did Cc1ccc(S(=O)(=O)c2c(C)nn(C(C)(C)C)c2OC(=O)CC(C)C)cc1 do in these assays?
RAM network inh: 3.9; WT yeast gro inh: 69.5*

How did c1cnn(-c2cncc(-n3cccn3)n2)c1 do in these assays?
RAM network inh: -0.5; WT yeast gro inh: -4.0

What do the screens show for `Cc1cccn2c(=O)c(C=Nc3ccc(Cl)cc3)c(NCCO)nc12`?
DAT uptake mod: -0.0359; BB579 growth dn: -21.8; RAM network inh: 2.2; WT yeast gro inh: 21.2; Measles CPE: 9.1; Yeast life ext: 3.2

How did CCc1ccc(CN(C)C(=O)c2cc(COc3c(F)cccc3F)on2)cc1 do in these assays?
RAM network inh: 9.4*; WT yeast gro inh: 45.5

How did Cc1ccc(NS(=O)(=O)c2ccc(NC(=O)c3cccs3)cc2)cc1 do in these assays?
DAT uptake mod: -1.22; BB579 growth dn: -12.7; RAM network inh: 4.0; WT yeast gro inh: 3.5; Measles CPE: 16.2; Yeast life ext: 1.9
